Screening data as filed in PubChem BioAssay.
Sampled rows, rich in hits. Any-hit rate of the full collection: about 3%.
Wnt act: Wnt/beta-catenin pathway activators, primary screen, cell-based, plate reader, single point; Wnt/beta-catenin reporter cell assay, activator; activation, % at 9.35 µM; 1.2% of 300,000 active; in the data active = activation above about 30%, passing the limit was not always enough; inconclusive = no clear call, values can overlap the other calls;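 also: 0% = neutral control wells and 100% = positive control wells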
XiGFP reactiv: activators of inactive X chromosome reactivation, primary screen, imaging, XiGFP fibroblasts, GFP high-content imaging, set 2 | 0.055% of 360,000 active | XiGFP mouse fibroblasts, % GFP-positive cells imaging, 3 d; cells co-treated with 5-aza-dC sensitizer; scaled so ellipticine positive control = 100% | activation, % at 7.58 µM;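 active = mean normalized replicate activation at least 10% and every replicate at or above 10%; inconclusive = only one of the two criteria met; inactive = mean below 10% and not all replicates reach 10%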;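 also: 0% = median of on-plate neutral control wells and 100% = ellipticine 6 µM median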
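System: 68-5-11 XiGFP fibroblast line; Timing: 3 days compound exposure; Compound dosing: one concentration, pinned; Benchmarks: positive control ellipticine, 6 µM final; Buffer or medium: DMEM containing 5-aza-dC.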
esBAF inh: Bmi1 luciferase reporter increase in mESCs, primary screen, esBAF inhibitor project, mouse ES cells, Bmi1 luciferase knock-in, single point; 24 h; 100% = twice the neutral-well signal; reporter increase, % at 12.5 µM; 2% of 350,000 active; AID 602393, 2012; in the data active = activation above about 40%; inconclusive = no clear call, values can overlap the other calls;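 also: 0% = median of the plate's neutral control wells and 100% = double that signal; a rise in the Bmi1 reporter signal indicates esBAF inhibition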
MITF act: activators of MITF-driven TRPM1 promoter reporter, primary screen, cell-based, SK-MEL-5, luciferase, single point | 0.75% of 300,000 active | AID 588334, 2011 | activation, % at 12.5 µM | SK-MEL-5 TRPM1-promoter luciferase, 24 h; % of positive control, neutral wells = 0;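 active = mean activation of at least 80% with every replicate also reaching 80%; inconclusive = mean reaches 80% but some replicate falls short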;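 also: 0% = neutral control wells and 100% = parthenolide positive control wells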
NSD2 inh: NSD2 histone methyltransferase inhibitors, primary screen, biochemical, AlphaScreen, single concentration, set 2. NSD2 peptide methylation, 120 min. inhibition, % at 12.5 µM. 0.54% of 310,000 active; in the data active = inhibition above about 50%
CASP6 VEID inh: human caspase-6 inhibitors, primary screen, biochemical, VEID-R110 fluorescence, single point, set 2. 0.53% of 350,000 active. P55212. AID 686996, 2013. inhibition, % at 12.5 µM. purified caspase-6, Z-VEID-R110 cleavage fluorescence;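 active = mean inhibition across replicates at least about 35%, with every replicate also reaching that limit, limit read from the data; inconclusive = only one of the two criteria met; inactive = neither criterion met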;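 also: 0% = median of neutral control wells and 100% = no fluorescence left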
Target sequence (P55212 24-179 limits assumed): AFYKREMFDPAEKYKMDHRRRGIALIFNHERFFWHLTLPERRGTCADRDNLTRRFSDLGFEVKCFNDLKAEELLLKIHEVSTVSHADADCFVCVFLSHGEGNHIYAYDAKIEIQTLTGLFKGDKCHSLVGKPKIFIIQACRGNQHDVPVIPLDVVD
Target sequence (P55212 194-293 limits assumed): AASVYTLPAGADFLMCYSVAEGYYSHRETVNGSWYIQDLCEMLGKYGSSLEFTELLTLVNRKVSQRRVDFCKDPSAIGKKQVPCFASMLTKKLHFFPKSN
* hit, by the source's call; ? = inconclusive; . = no result shown.

SMILES	Wnt act	XiGFP reactiv	esBAF inh	MITF act	NSD2 inh	CASP6 VEID inh
CCCC(=O)Nc1ccc(C(=O)COC(=O)C2CC2)cc1	48.3*	0.0	38.6	72.9	-0.1	1.2
O=C(Nc1ccc(OC(F)(F)F)cc1)c1ccc(-n2cncn2)nc1	-3.2	0.1	-0.4	0.7	-2.0	-1.3
C[C@H](CO)N1C[C@H](C)[C@@H](CN(C)Cc2ccncc2)Oc2c(NC(=O)Cn3cnnn3)cccc2C1=O	.	0.3	.	.	.	.
CCOC(=O)/C(C#N)=C/Nc1ccccc1OC	.	.	47.4*	116.8*	-3.3	.
Cc1noc(C)c1S(=O)(=O)N(C)C[C@H]1OCCCC[C@@H](C)Oc2ccc(NC(=O)C3CCCCC3)cc2C(=O)N([C@@H](C)CO)C[C@H]1C	.	-0.9	2.3	.	.	1.6
Cc1cc(Cl)ccc1NC(=O)c1ccc2c(c1)OCO2	11.0	0.0	77.1*	.	-1.5	0.7
CCC(=O)N1CCC2(CC1)CN(C(=O)c1cnccn1)[C@@H](CO)c1c2c2ccc(OC)cc2n1C	.	0.1	.	.	.	-1.6
CCS(=O)(=O)c1ccc2oc(Nc3ccccc3C)nc2c1	.	.	54.7*	?	-0.9	.
O=C(NNC(=O)c1cc2ccccc2o1)c1ccc(F)cc1	3.9	-0.1	19.9	23.0	0.6	1.5
CC(C)N=c1scc(-c2ccco2)n1/N=C/c1ccc(O)c(O)c1	.	.	-82.1	18.9	.	.
CO[C@H]1CN(C)C(=O)c2cc(NC(=O)c3ccc(F)cc3)ccc2OC[C@@H](C)N(C(=O)CN(C)C)C[C@@H]1C	.	0.0	-1.1	.	.	.
Cc1ccccc1N(C)S(=O)(=O)c1nnc(NC(=O)c2ccco2)s1	-0.6	0.0	1.1	-12.5	10.7	69.4*
CCOC(=O)C1CCN(c2ccc(-c3cccs3)nn2)CC1	38.0*	0.2	32.4	83.5*	-4.2	0.0
Cc1cccc(-c2cccc3[nH]c4c(c23)CCN2C(=O)[C@H]3[C@H](C)ON(C)[C@H]3C[C@@H]42)c1	12.0	48.1*	.	.	.	-2.0
CN1C[C@@H](O)COC[C@H]2O[C@H](CC(=O)N3CCN(c4ccccc4)CC3)CC[C@@H]21	.	0.2	5.0	.	.	1.7
C[C@H](CO)N1C[C@H](C)[C@@H](CN(C)C(=O)Nc2ccc3c(c2)OCO3)Oc2c(NC(=O)NC3CCCCC3)cccc2C1=O	.	0.2	.	.	.	.
O=C(O)c1ccc(N/N=C/c2cccc(C(F)(F)F)c2)cc1	25.5	-0.1	92.1*	110.4*	.	1.2
CC(C)Oc1ccc(C(=O)NC2CCS(=O)(=O)C2)cc1 (stereo not drawn)	.	.	2.0	1.3	1.1	-0.3
Cc1ccc(S(=O)(=O)N(C)C[C@H]2OCCCC[C@@H](C)Oc3ccc(NC(=O)Nc4cccc5ccccc45)cc3C(=O)N([C@H](C)CO)C[C@@H]2C)cc1	.	0.2	-1.7	.	.	1.5
CC(C)(C)c1ccc(/C=C/C(=O)Nc2nncs2)cc1	25.6	0.3	26.3	88.6*	-1.6	1.0
COc1ccc(C(=O)Nc2nc3ccccc3s2)cc1OC	-1.3	0.0	78.0*	77.9	-1.4	0.3
CCCC#Cc1ccc2c(c1)[C@H]1[C@H](CCN1C(=O)C1CCCCC1)[C@@H](CO)N2	.	0.1	.	.	.	.
COc1ccc2c3c([nH]c2c1)[C@H](CO)N(C(=O)c1ccncc1)CC31CN(C(=O)C2CCC2)C1	.	0.4	.	.	.	-0.7
COc1ccc(-c2csc(NC(=O)CSCc3c(C)noc3C)n2)cc1OC	0.4	0.0	25.9	3.8	2.4	59.8*
Cc1ccnc(NC(=O)CNC(=O)c2cccs2)c1	29.4	0.2	3.0	-5.2	-1.0	-3.1
SMILES	Wnt act	XiGFP reactiv	esBAF inh	MITF act	NSD2 inh	CASP6 VEID inh
O=C(Nc1cccc(Cl)c1)OCCOc1ccccc1	7.1	0.0	60.6*	79.5	-3.0	3.0
CCCCN1C(=O)/C(=C/C=C2\SCCN2C)SC1=S	11.4	0.3	.	91.6*	5.3	.
Oc1ccccc1/C=N/N1CCCCC1	5.4	0.1	.	38.4	-11.4	-0.1
CN(C)C(=O)C[C@H]1CC[C@H]2[C@@H](COc3ccc(NC(=O)c4cnccn4)cc3C(=O)N2C)O1	.	0.0	-3.7	.	.	1.2
CNC[C@H]1Oc2ccc(NC(=O)NC(C)C)cc2C(=O)N(C)C[C@H]1C	.	0.2	.	.	.	.
Cc1ccc(/C=c2/sc3n(c2=O)CCCN=3)o1	.	.	53.0*	.	10.2	.
CCC(=O)Nc1ccc2c(c1)C(=O)N(C)C[C@@H](OC)[C@H](C)CN(Cc1ccccn1)[C@@H](C)CO2	.	0.0	1.5	.	.	-0.1
c1ccc2[nH]c(-c3ccnc4ccccc34)nc2c1	38.0*	.	27.0	17.8	-2.3	.
O=C(Nc1cc(-c2ccccc2)[nH]n1)c1ccccc1	43.3*	0.0	.	.	-1.6	-4.5
CN1C(=O)CSc2ccc(NC(=O)Nc3ccccn3)cc21	0.6	.	.	143.1*	2.4	4.7
COCc1cn(CC[C@@H]2CC[C@H](NC(=O)Nc3ccc(OC)cc3)[C@H](CO)O2)nn1	.	-0.3	0.6	.	.	1.7
O=c1cc(-c2ccc(O)cc2)oc2ccccc12	3.0	.	57.9*	.	.	0.3
O=C(C[C@@H]1C=C[C@@H](NC(=O)c2ccc(F)cc2)[C@@H](CO)O1)NCCc1ccncc1	.	-0.1	-2.2	.	.	0.0
O=C(Nc1ccccc1F)Nc1ccccc1N1CCCCC1	46.9*	0.0	5.4	-0.5	-1.1	1.0
Cc1cccc(-c2ccc([C@H]3[C@@H](CO)N4C(=O)CN(C(=O)c5cnccn5)C[C@@H]34)cc2)c1	.	0.5	.	.	.	.
CCC(C)NC(=O)c1ccc2c(Cl)c3c(nc2c1)CCC3 (stereo not drawn)	42.3*	-0.2	53.3*	56.4	-1.1	3.5
C[C@@H]1CCCCO[C@@H](CN(C)C(=O)Nc2cccc3ccccc23)[C@H](C)CN([C@H](C)CO)C(=O)c2cc(NC(=O)Nc3ccc4c(c3)OCO4)ccc2O1	.	0.0	11.5	.	.	2.9
COc1cc2c(C#N)c(N3CCN(C)CC3)nc(N)c2c(N)n1	.	.	.	.	23.7	.
COc1ccc(NC(=O)c2ccccc2)cc1	28.1	0.0	21.4	108.1*	.	0.2
NC(=O)c1c(NC(=O)c2ccncc2)sc2c1CCCC2	-0.6	0.5	.	24.3	1.9	14.0
O=C(Nc1ncc(Cc2cccc(Cl)c2Cl)s1)C1CCCO1 (stereo not drawn)	43.9*	0.0	84.7*	133.5*	0.0	-0.7
O=c1[nH]c(CSc2nc3ccccc3s2)nc2ccccc12	28.2	-0.1	47.4*	30.3	.	-1.8
CCCOc1cccc(OCC(=O)Nc2nc3ccccc3[nH]2)c1	-0.7	0.5	.	9.2	4.4	-0.2
CCOC(=O)c1nn(-c2ccc(C)c(C)c2)cc1O	.	.	46.1*	?	3.6	.
O=c1c2c3c(sc2nc2n1CCCC2)CCCCC3	.	.	.	39.2	1.5	.
COc1ccc(C(=O)Nc2cccc3c2CCCC3)cc1	2.7	0.1	47.8*	.	-4.5	-1.1
NC(=O)C1CCCN(C(=O)c2ccc(-c3cccc(Cl)c3Cl)o2)C1 (stereo not drawn)	38.0*	0.0	74.5*	79.8	-0.4	24.7
